Data from ChEMBL document CHEMBL3286116, “Synthesis, biological evaluation and structure-activity correlation study of a series of imidazol-based compounds as Candida albicans inhibitors” (Eur J Med Chem, 2014).
≈ marks a conversion by molar mass, not a printed value.

How the values were obtained:
Format in all cases: functional
[1] = system: Trichophyton mentagrophytes; test: Antifungal activity against Trichophyton mentagrophytes PMC 6503 after 72 hrs by CLSI broth microdilution method; conditions: PMC 6503, 72 h
Summary of the method: (§1)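 Dermatophytes tested by CLSI broth microdilution for filamentous fungi (M38-A2). Serial two-fold dilutions of DMSO-dissolved compound in RPMI 1640, final 0.125–64. Inoculum was 0.4–5 × 10^4 CFU mL−1, incubated at 35 °C and read at 72 h. MIC80 is the lowest concentration giving ≥80% growth inhibition versus growth control. Median of five replicates, plus geometric mean.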

[2] = system: Candida albicans; test: Ratio of fluconazole MIC to compound MIC for Candida albicans PMC 1042R after 48 hrs by CLSI broth microdilution method
[3] = system: Cryptococcus neoformans; test: Antifungal activity against Cryptococcus neoformans PMC 2115 after 72 hrs by CLSI broth microdilution method; conditions: PMC 2115, 72 h
Summary of the method: (§2)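 Cryptococcus neoformans tested by CLSI broth microdilution in RPMI 1640, with serial two-fold dilutions from DMSO stocks at 100× the top concentration, final 0.125–64. Inoculum was 1.0–1.5 × 10^3 cells mL−1 at 35 °C, with growth read at 72 h. MIC is the lowest concentration with ≥50% growth inhibition versus control. Median of five replicates, plus geometric mean.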

[4] = system: Candida albicans; test: Antifungal activity against Candida albicans ATCC 10231 after 48 hrs by CLSI broth microdilution method; conditions: ATCC 10231, 48 h
Summary of the method: (§3)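 Yeast CLSI broth microdilution (M27-A3). Compounds dissolved in DMSO at 100× the top test concentration, then diluted as serial two-fold dilutions in RPMI 1640 to final 0.125–64. Inoculum was 1.0–1.5 × 10^3 cells mL−1, incubated at 35 °C and read for growth at 48 h. MIC is the lowest concentration giving ≥50% growth inhibition versus growth control. Reported as the median of five replicates and as the geometric mean.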

[5] = system: Nakaseomyces glabratus; test: Antifungal activity against Candida glabrata PMC 0851R after 48 hrs by CLSI broth microdilution method; summary of the method: as §3
[6] = system: Nannizzia gypsea; test: Antifungal activity against Microsporum gypseum PMC 7303 after 72 hrs by CLSI broth microdilution method; conditions: PMC 7303, 72 h; summary of the method: as §1
[7] = system: Cryptococcus neoformans; test: Antifungal activity against Cryptococcus neoformans PMC 2103 after 72 hrs by CLSI broth microdilution method; conditions: PMC 2103, 72 h; summary of the method: as §2
[8] = system: Candida albicans; test: Antifungal activity against Candida albicans ATCC 20891 after 48 hrs by CLSI broth microdilution method; conditions: ATCC 20891, 48 h; summary of the method: as §3
[9] = system: Trichophyton mentagrophytes; test: Antifungal activity against Trichophyton mentagrophytes PMC 6552 after 72 hrs by CLSI broth microdilution method; conditions: PMC 6552, 72 h; summary of the method: as §1
[10] = system: Cryptococcus neoformans; test: Antifungal activity against Cryptococcus neoformans PMC 2123 after 72 hrs by CLSI broth microdilution method; conditions: PMC 2123, 72 h; summary of the method: as §2
[11] = system: Pichia kudriavzevii; test: Antifungal activity against Candida krusei PMC 0613 after 48 hrs by CLSI broth microdilution method; conditions: PMC 0613, 48 h; summary of the method: as §3
[12] = system: Candida albicans; test: Antifungal activity against Candida albicans PMC 1011 after 48 hrs by CLSI broth microdilution method; conditions: PMC 1011, 48 h; summary of the method: as §3
[13] = system: Candida parapsilosis; test: Antifungal activity against Candida parapsilosis DSM 11224 after 48 hrs by CLSI broth microdilution method; conditions: Lodderomyces parapsilosis, DSM 11224, 48 h; summary of the method: as §3
[14] = system: Cryptococcus neoformans; test: Antifungal activity against Cryptococcus neoformans PMC 2111 after 72 hrs by CLSI broth microdilution method; conditions: PMC 2111, 72 h; summary of the method: as §2
[15] = system: Trichophyton mentagrophytes; test: Antifungal activity against Trichophyton mentagrophytes PMC 6509 after 72 hrs by CLSI broth microdilution method; conditions: PMC 6509, 72 h; summary of the method: as §1
[16] = system: Nakaseomyces glabratus; test: Ratio of fluconazole MIC to compound MIC for Candida glabrata PMC 0852R after 48 hrs by CLSI broth microdilution method
[17] = system: Candida albicans; test: Ratio of fluconazole MIC to compound MIC for Candida albicans PMC 1040R after 48 hrs by CLSI broth microdilution method
[18] = system: Trichophyton mentagrophytes; test: Antifungal activity against Trichophyton mentagrophytes PMC 6515 after 72 hrs by CLSI broth microdilution method; conditions: PMC 6515, 72 h; summary of the method: as §1
[19] = system: Nakaseomyces glabratus; test: Antifungal activity against Candida glabrata PMC 0850R after 48 hrs by CLSI broth microdilution method; summary of the method: as §3
[20] = system: Candida albicans; test: Antifungal activity against Candida albicans ATCC 10261 after 48 hrs by CLSI broth microdilution method; conditions: ATCC 10261, 48 h; summary of the method: as §3
[21] = system: Cryptococcus neoformans; test: Antifungal activity against Cryptococcus neoformans DSM 11959 after 72 hrs by CLSI broth microdilution method; conditions: DSM 11959, 72 h; summary of the method: as §2
[22] = system: Nakaseomyces glabratus; test: Ratio of fluconazole MIC to compound MIC for Candida glabrata PMC 0853R after 48 hrs by CLSI broth microdilution method
[23] = system: Candida tropicalis; test: Antifungal activity against Candida tropicalis DSM 11953 after 48 hrs by CLSI broth microdilution method; conditions: DSM 11953, 48 h; summary of the method: as §3
[24] = system: Nakaseomyces glabratus; test: Antifungal activity against Candida glabrata PMC 0807 after 48 hrs by CLSI broth microdilution method; conditions: PMC 0807, 48 h; summary of the method: as §3
[25] = system: Nakaseomyces glabratus; test: Antifungal activity against Candida glabrata PMC 0852R after 48 hrs by CLSI broth microdilution method; summary of the method: as §3
[26] = system: Cryptococcus neoformans; test: Antifungal activity against Cryptococcus neoformans PMC 2102 after 72 hrs by CLSI broth microdilution method; conditions: PMC 2102, 72 h; summary of the method: as §2
[27] = system: Candida albicans; test: Ratio of fluconazole MIC to compound MIC for Candida albicans PMC 1041R after 48 hrs by CLSI broth microdilution method
[28] = system: Nakaseomyces glabratus; test: Ratio of fluconazole MIC to compound MIC for Candida glabrata PMC 0850R after 48 hrs by CLSI broth microdilution method
[29] = system: Candida tropicalis; test: Antifungal activity against Candida tropicalis PMC 0910 after 48 hrs by CLSI broth microdilution method; conditions: PMC 0910, 48 h; summary of the method: as §3
[30] = system: Pichia kudriavzevii; test: Antifungal activity against Candida krusei DSM 6128 after 48 hrs by CLSI broth microdilution method; conditions: DSM 6128, 48 h; summary of the method: as §3
[31] = system: Candida albicans; test: Antifungal activity against Candida albicans ATCC 76615 after 48 hrs by CLSI broth microdilution method; conditions: ATCC 76615, 48 h; summary of the method: as §3
[32] = system: Nakaseomyces glabratus; test: Antifungal activity against Candida glabrata PMC 0805 after 48 hrs by CLSI broth microdilution method; conditions: PMC 0805, 48 h; summary of the method: as §3
[33] = system: Nannizzia gypsea; test: Antifungal activity against Microsporum gypseum PMC 7331 after 72 hrs by CLSI broth microdilution method; conditions: PMC 7331, 72 h; summary of the method: as §1
[34] = system: Trichophyton mentagrophytes; test: Antifungal activity against Trichophyton mentagrophytes PMC 6531 after 72 hrs by CLSI broth microdilution method; conditions: PMC 6531, 72 h; summary of the method: as §1
[35] = system: Nakaseomyces glabratus; test: Ratio of fluconazole MIC to compound MIC for Candida glabrata PMC 0851R after 48 hrs by CLSI broth microdilution method
[36] = system: Candida albicans; test: Antifungal activity against Candida albicans PMC 1040R after 48 hrs by CLSI broth microdilution method; summary of the method: as §3
[37] = system: Candida albicans; test: Antifungal activity against Candida albicans ATCC 90028 after 48 hrs by CLSI broth microdilution method; conditions: ATCC 90028, 48 h; summary of the method: as §3
[38] = system: Candida albicans; test: Antifungal activity against Candida albicans PMC 1042R after 48 hrs by CLSI broth microdilution method; summary of the method: as §3
[39] = system: Candida parapsilosis; test: Antifungal activity against Candida parapsilosis ATCC 22019 after 48 hrs by CLSI broth microdilution method; conditions: Lodderomyces parapsilosis, ATCC 22019, 48 h; summary of the method: as §3
[40] = system: Nakaseomyces glabratus; test: Antifungal activity against Candida glabrata PMC 0853R after 48 hrs by CLSI broth microdilution method; summary of the method: as §3
[41] = system: Candida albicans; test: Antifungal activity against Candida albicans ATCC 24433 after 48 hrs by CLSI broth microdilution method; conditions: ATCC 24433, 48 h; summary of the method: as §3
[42] = system: Candida albicans; test: Antifungal activity against Candida albicans ATCC 3153 after 48 hrs by CLSI broth microdilution method; conditions: ATCC 3153, 48 h; summary of the method: as §3
[43] = system: Cryptococcus neoformans; test: Antifungal activity against Cryptococcus neoformans PMC 2136 after 72 hrs by CLSI broth microdilution method; conditions: PMC 2136, 72 h; summary of the method: as §2
[44] = system: Nannizzia gypsea; test: Antifungal activity against Microsporum gypseum DSM 3824 after 72 hrs by CLSI broth microdilution method; conditions: DSM 3824, 72 h; summary of the method: as §1
[45] = system: Candida albicans; test: Antifungal activity against Candida albicans PMC 1041R after 48 hrs by CLSI broth microdilution method; summary of the method: as §3
[46] = system: Trichophyton mentagrophytes; test: Antifungal activity against Trichophyton mentagrophytes DSM 4870 after 72 hrs by CLSI broth microdilution method; conditions: DSM 4870, 72 h; summary of the method: as §1
[47] = system: Cryptococcus neoformans; test: Antifungal activity against Cryptococcus neoformans PMC 2107 after 72 hrs by CLSI broth microdilution method; conditions: PMC 2107, 72 h; summary of the method: as §2

O=C(O[C@H](Cn1ccnc1)c1ccc(Cl)cc1)N1CCN(c2ccc(Cl)cc2)CC1
MIC80 [1]: 2 µg/mL (≈ 4.49 µM)
Ratio [2]: 10
MIC50 [3]: 4 µg/mL (≈ 8.98 µM)
MIC50 [4]: 0.5 µg/mL (≈ 1.12 µM)
MIC50 [5]: 8 µg/mL (≈ 18 µM)
MIC80 [6]: 1 µg/mL (≈ 2.25 µM)
MIC50 [7]: 4 µg/mL (≈ 8.98 µM)
MIC50 [8]: 0.25 µg/mL (≈ 0.561 µM)
MIC80 [9]: 1 µg/mL (≈ 2.25 µM)
MIC50 [10]: 4 µg/mL (≈ 8.98 µM)
MIC50 [11]: 0.5 µg/mL (≈ 1.12 µM)
MIC50 [12]: 0.125 µg/mL (≈ 0.281 µM)
MIC50 [13]: 0.5 µg/mL (≈ 1.12 µM)
MIC50 [14]: 2 µg/mL (≈ 4.49 µM)
MIC80 [15]: 8 µg/mL (≈ 18 µM)
Ratio [16]: 10
Ratio [17]: 10
MIC80 [18]: 4 µg/mL (≈ 8.98 µM)
MIC50 [19]: 4 µg/mL (≈ 8.98 µM)
MIC50 [20]: 0.5 µg/mL (≈ 1.12 µM)
MIC50 [21]: 4 µg/mL (≈ 8.98 µM)
Ratio [22]: 10
MIC50 [23]: 4 µg/mL (≈ 8.98 µM)
MIC50 [24]: 4 µg/mL (≈ 8.98 µM)
MIC50 [25]: 4 µg/mL (≈ 8.98 µM)
MIC50 [26]: 4 µg/mL (≈ 8.98 µM)
Ratio [27]: 10
Ratio [28]: 10
MIC50 [29]: 2 µg/mL (≈ 4.49 µM)
MIC50 [30]: 4 µg/mL (≈ 8.98 µM)
MIC50 [31]: 0.5 µg/mL (≈ 1.12 µM)
MIC50 [32]: 0.5 µg/mL (≈ 1.12 µM)
MIC80 [33]: 1 µg/mL (≈ 2.25 µM)
MIC80 [34]: 8 µg/mL (≈ 18 µM)
Ratio [35]: 10
MIC50 [36]: 32 µg/mL (≈ 71.9 µM)
MIC50 [37]: 0.125 µg/mL (≈ 0.281 µM)
MIC50 [38]: 1 µg/mL (≈ 2.25 µM)
MIC50 [39]: 0.5 µg/mL (≈ 1.12 µM)
MIC50 [40]: 4 µg/mL (≈ 8.98 µM)
MIC50 [41]: 0.25 µg/mL (≈ 0.561 µM)
MIC50 [42]: 0.25 µg/mL (≈ 0.561 µM)
MIC50 [43]: 4 µg/mL (≈ 8.98 µM)
MIC80 [44]: 8 µg/mL (≈ 18 µM)
MIC50 [45]: 4 µg/mL (≈ 8.98 µM)
MIC80 [46]: 16 µg/mL (≈ 35.9 µM)
MIC50 [47]: 2 µg/mL (≈ 4.49 µM)
